Data set [1] can be described thus: folding enthalpy; higher = less favourable; fluorescence melt of hairpins on a sequencing array, two-state fit. Particulars: sodium 0.088 M. An outline of the steps: (§1)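 Folding enthalpy and melting temperature were estimated with bootstrapped two-state fits and combined across four replicates by inverse-variance weighting, with fitted temperatures raised by 9.35 °C to match UV melts. The data were Cy3 fluorescence of library hairpins, with annealed Cy3 and quencher oligos, on a sequenced MiSeq flow cell in 50 mM Na-HEPES pH 8.0, 25 mM NaCl, imaged in 2.5 °C steps up to 60 °C and normalised to pre-quench Cy3 and control constructs.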

Data set [2] can be described thus: melting temperature; fluorescence melt of hairpins on a sequencing array, two-state fit, raised by 9.35 °C to match UV melts. The note with it: sodium 0.088 M. An outline of the steps: as §1

Consider GGTGCCGAAAGGCAGACC ((((((....)))..))), for which the folding enthalpy in data set [1] was -50.5 kJ/mol. For the same sequence, in data set [2], the Tm stood at 52.2 °C.
Regarding GACACCGGAAACGGTATC ((.((((....)))).)), the folding enthalpy in data set [1] was -66.4 kJ/mol. The Tm in data set [2] amounted to 36.1 °C.
The matching figures for GGACTTCGAAAGAATTCC (((.(((....))).))): -133 kJ/mol and 36.8 °C.
Consider GTCCACGAAAGTGTCGAC ((((((....)))..))), for which, in data set [1], the folding enthalpy was -58.5 kJ/mol. The Tm in data set [2] is 33.8 °C.
The matching figures for GGATTTCGAAAGAATTCC (((.(((....))).))): -130 kJ/mol and 42 °C.
The matching figures for GATCTAATATAGATC ((((((...)))))): -120 kJ/mol and 38.8 °C.
The matching figures for GATCAGTTTGCTGATC ((((((....)))))): -185 kJ/mol and 53.8 °C.
Regarding GAATGTGCGAAAGCATTC (((..(((....)))))), in data set [1], the folding enthalpy was -39.7 kJ/mol. Besides, the Tm in data set [2] worked out at 29.3 °C.
The matching figures for GAACTGGGAAACCGGTTC ((((.((....)).)))): -166 kJ/mol and 50.1 °C.
In the case of GACGACGAAAGTCAGTC ((((((....))).))), in data set [1], the folding enthalpy is -104 kJ/mol. Besides, in data set [2], the Tm was determined as 54.1 °C.
The matching figures for GAGATCCGAAAGGACTC (((.(((....)))))): -79 kJ/mol and 44.2 °C.
The matching figures for GAGTAGGCGAAAGCCCTC (((..(((....)))))): -45.3 kJ/mol and 35.4 °C.
For GATTACGCGAAAGCGATC (((..(((....)))))), the folding enthalpy in data set [1] was -27.2 kJ/mol. Besides, the Tm in data set [2] came to 21.4 °C.
Consider GGTCGCGAAAGCGCACC ((((((....))).))), for which the folding enthalpy in data set [1] was -87 kJ/mol. The Tm in data set [2] is 60.3 °C.
With GATCTGAGTCAGATC ((((((...)))))), the folding enthalpy in data set [1] is -153 kJ/mol. Further, the Tm in data set [2] came out at 47.5 °C.
The matching figures for GCAACCGAAAGGTTTGC ((((((....))).))): -98.8 kJ/mol and 55.7 °C.
For GAGTTAGGAAACTAACCC (.(((((....))))).), in that order: -72.6 kJ/mol and 30.4 °C.
For GGTACCGAAAGGTCTACC ((((((....)))..))), in that order: -62.8 kJ/mol and 33.9 °C.
In the case of GGACACGAAAGTGGATCC ((((((....)))..))), the folding enthalpy in data set [1] was -65.1 kJ/mol. Besides, the Tm in data set [2] was determined as 40.3 °C.
For GACGAGGCGAAAGCCGTC (((..(((....)))))), in that order: -36.7 kJ/mol and 51.5 °C.
The matching figures for GCGGTCTCCCGC ((((....)))): -140 kJ/mol and 55.5 °C.
For GAAACAGCGAAAGCTTTC (((..(((....)))))), in that order: -64 kJ/mol and 29.1 °C.
As for GATCCACCTTTGGATC ((((((....)))))), the folding enthalpy in data set [1] is -146 kJ/mol. Also, the Tm in data set [2] is 50.1 °C.
For GATCGGTTTGCCGATC ((((((....)))))), in that order: -200 kJ/mol and 61.6 °C.
In the case of GTTTCCGAAAGGAGAAAC ((((((....)))..))), the folding enthalpy in data set [1] was -70.4 kJ/mol. In data set [2], the Tm was 32.5 °C.
For the sequence GGCGTACCGAAAGGTGCC (((..(((....)))))), the folding enthalpy in data set [1] is -139 kJ/mol. Besides, the Tm in data set [2] was found to be 54.7 °C.
In the case of GGCACTTCGAAAGAAGCC (((..(((....)))))), in data set [1], the folding enthalpy was -38.3 kJ/mol. Further, the Tm in data set [2] turned out to be 32.2 °C.
Take GCGTTCGAAAGAATTCGC ((((((....)))..))): the folding enthalpy in data set [1] was -111 kJ/mol. Also, the Tm in data set [2] amounted to 36.2 °C.
The matching figures for GAAAGACCGAAAGGTTTC (((..(((....)))))): -47.9 kJ/mol and 28.8 °C.
The matching figures for GCCCACGGAAACACGGGC ((((..(....)..)))): -102 kJ/mol and 46.5 °C.

For the origin of these results see the array DNA melting data of Ke et al. (doi:10.1101/2024.01.08.574731).
